Assay results reported in ChEMBL document CHEMBL5661979, “Pharmacological inhibition of BMK1 suppresses tumor growth through promyelocytic leukemia protein” (Cancer Cell, 2010).

Tests used:
[1] = biological target: Cyclin-dependent kinase 2 (Homo sapiens, UniProt P24941); assay: Inhibition of CDK2 K1 site in human HeLa cells lysate pre incubated for 15 mins followed by ATP acyl phosphate probe addition and measured after 10 mins by LC-MS/MS analysis; format: subcellular
In short: (§1)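 KiNativ profiling in HeLa lysate (5 mg/mL total protein). Lysate incubated 15 min with inhibitor at 50, 10, 2, 0.8 or 0 μM. ATP or ADP acylphosphate probe then added (5 μM final) and reacted 10 min. Reaction stopped with urea and analysed by targeted MS, using up to four fragment ions per kinase peptide-probe conjugate. % inhibition taken against untreated lysate. Run in duplicate.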

[2] = biological target: Serine/threonine-protein kinase TAO2 (Homo sapiens, UniProt Q9UL54); assay: Inhibition of TAO2 in human HeLa cells lysate pre incubated for 15 mins followed by ATP acyl phosphate probe addition and measured after 10 mins by LC-MS/MS analysis; format: subcellular
[3] = biological target: Serine/threonine-protein kinase WNK1 (Homo sapiens, UniProt Q9H4A3); assay: Inhibition of Wnk1 in human HeLa cells lysate pre incubated for 15 mins followed by ATP acyl phosphate probe addition and measured after 10 mins by LC-MS/MS analysis; format: subcellular
[4] = biological target: Cyclin-dependent kinase 1 (Homo sapiens, UniProt P06493); assay: Inhibition of CDC2 in human HeLa cells lysate pre incubated for 15 mins followed by ADP acyl phosphate probe addition and measured after 10 mins by LC-MS/MS analysis; format: subcellular; in short: as §1
[5] = biological target: Interferon-induced, double-stranded RNA-activated protein kinase (Homo sapiens, UniProt P19525); assay: Inhibition of PKR in human HeLa cells lysate pre incubated for 15 mins followed by ADP acyl phosphate probe addition and measured after 10 mins by LC-MS/MS analysis; format: subcellular
[6] = biological target: Serine/threonine-protein kinase PLK1 (Homo sapiens, UniProt P53350); assay: Inhibition of PLK1 in human HeLa cells lysate pre incubated for 15 mins followed by ADP acyl phosphate probe addition and measured after 10 mins by LC-MS/MS analysis; format: subcellular
[7] = MRT in Sprague-Dawley rat at 1 mg/kg, iv measured up to 8 hrs by LC-MS/MS analysis; format: ADME, organism-based; conditions: in vivo
[8] = biological target: T1, Phosphatidylinositol 5-phosphate 4-kinase type-2 alpha (Homo sapiens) (UniProt P48426); assay: Inhibition of PIP5K2A LIP site in human HeLa cells lysate at 50 uM pre incubated for 15 mins followed by ADP acyl phosphate probe addition and measured after 10 mins by LC-MS/MS analysis relative to control; format: subcellular; conditions: time 25.0 min
T1 sequence (whole entry): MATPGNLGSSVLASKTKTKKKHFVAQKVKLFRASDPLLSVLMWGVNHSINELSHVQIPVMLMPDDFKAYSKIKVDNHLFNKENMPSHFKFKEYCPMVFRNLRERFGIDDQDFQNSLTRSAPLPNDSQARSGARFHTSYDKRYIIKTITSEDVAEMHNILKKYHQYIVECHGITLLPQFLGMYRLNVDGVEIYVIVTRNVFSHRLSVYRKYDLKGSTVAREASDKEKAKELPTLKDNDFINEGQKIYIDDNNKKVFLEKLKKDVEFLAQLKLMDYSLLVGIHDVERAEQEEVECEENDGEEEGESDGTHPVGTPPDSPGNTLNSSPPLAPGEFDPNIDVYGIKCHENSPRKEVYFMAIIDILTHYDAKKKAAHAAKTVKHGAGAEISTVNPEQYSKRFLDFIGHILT

[9] = Inhibition of CK1g1/g2/g3 in human HeLa cells lysate at 10 uM pre incubated for 15 mins followed by ADP acyl phosphate probe addition and measured after 10 mins by LC-MS/MS analysis relative to control; conditions: 25 min, condition cancer
[10] = biological target: IKK epsilon/TBK1 (Homo sapiens) (UniProt Q14164+Q9UHD2); assay: Inhibition of IKKE/TBK1 in human HeLa cells lysate at 2 uM pre incubated for 15 mins followed by ADP acyl phosphate probe addition and measured after 10 mins by LC-MS/MS analysis relative to control; format: subcellular; conditions: time 25.0 min
[11] = biological target: Mitogen-activated protein kinase kinase kinase 5 (Homo sapiens) (UniProt Q99683); assay: Inhibition of MAP3K5 in human HeLa cells lysate at 10 uM pre incubated for 15 mins followed by ATP acyl phosphate probe addition and measured after 10 mins by LC-MS/MS analysis relative to control; format: subcellular; conditions: time 25.0 min
[12] = biological target: T2, Serine/threonine-protein kinase Nek9 (Homo sapiens) (UniProt Q8TD19); assay: Inhibition of NEK9 in human HeLa cells lysate at 2 uM pre incubated for 15 mins followed by ATP acyl phosphate probe addition and measured after 10 mins by LC-MS/MS analysis relative to control; format: subcellular; conditions: time 25.0 min
T2 sequence (whole entry): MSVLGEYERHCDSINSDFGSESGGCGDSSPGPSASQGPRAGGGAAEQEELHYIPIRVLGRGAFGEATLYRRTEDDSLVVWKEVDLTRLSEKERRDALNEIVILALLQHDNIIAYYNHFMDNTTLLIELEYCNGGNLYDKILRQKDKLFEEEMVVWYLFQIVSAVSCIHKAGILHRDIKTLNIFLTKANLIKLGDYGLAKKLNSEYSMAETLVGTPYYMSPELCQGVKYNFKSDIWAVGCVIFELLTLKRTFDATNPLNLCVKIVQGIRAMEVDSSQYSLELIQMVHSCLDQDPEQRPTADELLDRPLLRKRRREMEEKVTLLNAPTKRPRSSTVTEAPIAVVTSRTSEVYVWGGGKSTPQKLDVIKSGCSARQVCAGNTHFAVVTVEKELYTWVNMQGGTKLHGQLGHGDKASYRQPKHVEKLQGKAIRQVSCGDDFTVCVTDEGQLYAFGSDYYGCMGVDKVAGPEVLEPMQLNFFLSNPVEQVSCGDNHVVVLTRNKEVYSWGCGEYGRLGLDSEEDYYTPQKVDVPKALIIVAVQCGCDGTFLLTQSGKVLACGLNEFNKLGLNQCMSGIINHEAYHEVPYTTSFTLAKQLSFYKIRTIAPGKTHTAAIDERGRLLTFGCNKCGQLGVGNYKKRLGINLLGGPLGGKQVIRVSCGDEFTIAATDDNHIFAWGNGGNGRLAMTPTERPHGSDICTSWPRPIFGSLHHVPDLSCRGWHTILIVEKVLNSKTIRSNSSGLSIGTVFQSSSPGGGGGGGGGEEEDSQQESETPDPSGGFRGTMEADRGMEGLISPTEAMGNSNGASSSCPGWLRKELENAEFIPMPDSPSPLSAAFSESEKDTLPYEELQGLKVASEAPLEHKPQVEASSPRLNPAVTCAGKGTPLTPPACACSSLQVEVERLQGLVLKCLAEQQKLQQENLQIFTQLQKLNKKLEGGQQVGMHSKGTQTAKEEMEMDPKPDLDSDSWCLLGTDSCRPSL

[13] = Inhibition of MAP3K2/3 in human HeLa cells lysate at 2 uM pre incubated for 15 mins followed by ATP acyl phosphate probe addition and measured after 10 mins by LC-MS/MS analysis relative to control; conditions: 25 min, condition cancer
[14] = Toxicity in C57Bl/6 mouse assessed as effect on amylase level at 50 mg/kg, ip for 14 days (reference value: 1027 U/L); format: organism-based; conditions: in vivo, 336 h, time 14 day

Chain of Serine/threonine-protein kinase WNK1 (Q9H4A3 whole entry): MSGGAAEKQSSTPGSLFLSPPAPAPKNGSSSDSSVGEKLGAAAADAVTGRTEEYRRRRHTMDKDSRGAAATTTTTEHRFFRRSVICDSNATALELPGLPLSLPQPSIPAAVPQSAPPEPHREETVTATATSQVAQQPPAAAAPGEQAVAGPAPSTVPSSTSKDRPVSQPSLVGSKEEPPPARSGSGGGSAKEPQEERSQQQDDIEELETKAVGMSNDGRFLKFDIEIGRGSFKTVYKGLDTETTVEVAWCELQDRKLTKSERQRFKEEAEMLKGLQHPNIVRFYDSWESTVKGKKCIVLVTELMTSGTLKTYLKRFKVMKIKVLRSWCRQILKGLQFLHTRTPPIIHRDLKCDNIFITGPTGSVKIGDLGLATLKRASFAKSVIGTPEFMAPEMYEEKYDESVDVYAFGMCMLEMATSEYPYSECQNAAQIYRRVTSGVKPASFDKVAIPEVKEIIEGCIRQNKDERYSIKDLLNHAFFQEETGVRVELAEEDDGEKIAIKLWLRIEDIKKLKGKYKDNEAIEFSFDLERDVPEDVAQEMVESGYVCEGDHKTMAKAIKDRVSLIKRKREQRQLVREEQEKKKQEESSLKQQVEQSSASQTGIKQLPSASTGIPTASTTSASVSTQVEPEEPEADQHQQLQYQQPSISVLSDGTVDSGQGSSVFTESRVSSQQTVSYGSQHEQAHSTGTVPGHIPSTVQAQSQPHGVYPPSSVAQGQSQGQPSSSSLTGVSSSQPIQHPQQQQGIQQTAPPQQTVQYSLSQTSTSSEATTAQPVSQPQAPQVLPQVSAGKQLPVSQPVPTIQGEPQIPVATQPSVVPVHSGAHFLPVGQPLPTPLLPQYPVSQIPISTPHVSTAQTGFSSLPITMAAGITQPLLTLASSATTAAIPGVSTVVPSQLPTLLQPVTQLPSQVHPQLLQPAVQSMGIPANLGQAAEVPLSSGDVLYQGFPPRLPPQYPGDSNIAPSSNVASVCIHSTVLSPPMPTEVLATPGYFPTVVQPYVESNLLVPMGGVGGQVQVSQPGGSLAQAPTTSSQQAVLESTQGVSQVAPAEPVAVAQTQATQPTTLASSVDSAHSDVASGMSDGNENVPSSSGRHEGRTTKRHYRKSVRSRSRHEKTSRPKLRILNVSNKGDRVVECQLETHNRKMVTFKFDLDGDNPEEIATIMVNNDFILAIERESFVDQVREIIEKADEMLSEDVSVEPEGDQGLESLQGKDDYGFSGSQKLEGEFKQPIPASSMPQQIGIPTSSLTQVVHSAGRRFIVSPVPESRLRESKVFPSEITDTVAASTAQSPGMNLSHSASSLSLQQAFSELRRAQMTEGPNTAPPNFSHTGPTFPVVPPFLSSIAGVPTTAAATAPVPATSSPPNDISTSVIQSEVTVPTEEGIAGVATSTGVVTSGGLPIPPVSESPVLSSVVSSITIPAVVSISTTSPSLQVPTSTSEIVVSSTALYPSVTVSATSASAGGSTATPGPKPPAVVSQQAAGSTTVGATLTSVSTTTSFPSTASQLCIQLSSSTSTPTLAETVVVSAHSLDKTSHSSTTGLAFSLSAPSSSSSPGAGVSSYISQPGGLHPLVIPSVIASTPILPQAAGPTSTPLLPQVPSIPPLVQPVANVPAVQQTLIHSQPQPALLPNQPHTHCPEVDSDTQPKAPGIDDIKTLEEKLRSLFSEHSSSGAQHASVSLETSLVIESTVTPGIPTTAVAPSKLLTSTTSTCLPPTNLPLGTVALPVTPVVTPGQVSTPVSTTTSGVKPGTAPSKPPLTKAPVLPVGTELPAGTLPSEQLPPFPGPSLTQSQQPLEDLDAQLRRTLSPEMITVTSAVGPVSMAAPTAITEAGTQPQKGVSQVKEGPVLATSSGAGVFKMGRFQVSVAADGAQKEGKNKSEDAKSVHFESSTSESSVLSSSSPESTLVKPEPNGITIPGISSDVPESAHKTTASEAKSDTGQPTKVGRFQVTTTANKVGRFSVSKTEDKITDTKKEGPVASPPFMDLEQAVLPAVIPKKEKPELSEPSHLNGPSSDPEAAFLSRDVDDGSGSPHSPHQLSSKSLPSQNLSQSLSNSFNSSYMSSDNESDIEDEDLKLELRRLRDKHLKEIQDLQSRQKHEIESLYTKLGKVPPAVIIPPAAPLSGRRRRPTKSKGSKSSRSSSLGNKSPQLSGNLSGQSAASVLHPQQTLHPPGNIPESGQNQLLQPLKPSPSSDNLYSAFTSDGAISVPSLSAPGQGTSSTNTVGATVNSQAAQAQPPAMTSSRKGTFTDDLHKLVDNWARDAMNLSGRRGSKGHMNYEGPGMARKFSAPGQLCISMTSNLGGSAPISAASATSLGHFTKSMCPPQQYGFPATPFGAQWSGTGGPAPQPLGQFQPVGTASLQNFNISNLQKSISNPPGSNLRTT
Chain of Serine/threonine-protein kinase TAO2 (Q9UL54 whole entry): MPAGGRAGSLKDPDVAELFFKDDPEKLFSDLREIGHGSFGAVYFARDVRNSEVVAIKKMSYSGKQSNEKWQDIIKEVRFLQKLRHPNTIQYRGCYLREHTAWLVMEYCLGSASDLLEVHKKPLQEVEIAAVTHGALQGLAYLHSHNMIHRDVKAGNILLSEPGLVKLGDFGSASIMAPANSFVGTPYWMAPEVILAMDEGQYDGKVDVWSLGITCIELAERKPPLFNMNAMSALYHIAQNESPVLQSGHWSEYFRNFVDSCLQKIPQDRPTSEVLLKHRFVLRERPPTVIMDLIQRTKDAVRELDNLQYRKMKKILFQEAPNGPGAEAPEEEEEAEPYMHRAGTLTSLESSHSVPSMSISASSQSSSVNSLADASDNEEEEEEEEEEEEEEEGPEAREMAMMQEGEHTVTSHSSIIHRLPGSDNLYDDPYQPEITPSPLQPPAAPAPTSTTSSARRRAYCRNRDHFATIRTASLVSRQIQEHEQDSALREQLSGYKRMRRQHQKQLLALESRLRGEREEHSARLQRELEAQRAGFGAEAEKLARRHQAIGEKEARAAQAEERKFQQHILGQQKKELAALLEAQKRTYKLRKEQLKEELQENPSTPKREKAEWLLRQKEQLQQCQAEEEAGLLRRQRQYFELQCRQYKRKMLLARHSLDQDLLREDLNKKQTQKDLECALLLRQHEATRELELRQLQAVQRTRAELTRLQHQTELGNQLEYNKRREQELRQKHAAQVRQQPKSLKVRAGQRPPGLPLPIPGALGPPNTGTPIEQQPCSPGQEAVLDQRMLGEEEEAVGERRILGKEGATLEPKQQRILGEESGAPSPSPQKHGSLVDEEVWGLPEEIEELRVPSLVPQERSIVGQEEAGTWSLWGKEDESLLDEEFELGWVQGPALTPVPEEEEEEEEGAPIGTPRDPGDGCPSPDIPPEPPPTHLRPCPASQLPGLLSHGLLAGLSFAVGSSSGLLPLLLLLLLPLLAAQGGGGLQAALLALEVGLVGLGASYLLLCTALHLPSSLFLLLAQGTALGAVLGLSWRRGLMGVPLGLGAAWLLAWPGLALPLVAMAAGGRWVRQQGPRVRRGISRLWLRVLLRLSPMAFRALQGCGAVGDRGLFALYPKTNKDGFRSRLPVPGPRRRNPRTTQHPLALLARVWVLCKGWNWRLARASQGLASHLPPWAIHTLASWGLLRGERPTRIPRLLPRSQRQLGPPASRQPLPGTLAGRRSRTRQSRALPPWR
Chain of Serine/threonine-protein kinase PLK1 (P53350 whole entry): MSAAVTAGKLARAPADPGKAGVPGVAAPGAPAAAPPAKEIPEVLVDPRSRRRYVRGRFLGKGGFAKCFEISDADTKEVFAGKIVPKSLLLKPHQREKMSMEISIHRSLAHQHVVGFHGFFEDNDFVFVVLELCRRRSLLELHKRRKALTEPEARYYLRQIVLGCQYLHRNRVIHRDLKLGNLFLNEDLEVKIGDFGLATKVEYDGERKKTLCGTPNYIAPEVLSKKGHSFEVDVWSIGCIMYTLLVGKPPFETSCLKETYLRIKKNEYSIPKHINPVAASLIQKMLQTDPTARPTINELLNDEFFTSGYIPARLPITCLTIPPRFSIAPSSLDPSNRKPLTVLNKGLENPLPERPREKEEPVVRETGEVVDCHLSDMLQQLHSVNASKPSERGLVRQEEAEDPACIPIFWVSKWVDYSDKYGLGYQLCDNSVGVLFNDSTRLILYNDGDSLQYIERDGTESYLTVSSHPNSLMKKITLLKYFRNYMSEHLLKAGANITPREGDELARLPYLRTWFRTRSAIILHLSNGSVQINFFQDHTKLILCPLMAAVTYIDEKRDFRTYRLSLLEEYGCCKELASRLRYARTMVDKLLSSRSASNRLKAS
Chain of Cyclin-dependent kinase 1 (P06493 whole entry): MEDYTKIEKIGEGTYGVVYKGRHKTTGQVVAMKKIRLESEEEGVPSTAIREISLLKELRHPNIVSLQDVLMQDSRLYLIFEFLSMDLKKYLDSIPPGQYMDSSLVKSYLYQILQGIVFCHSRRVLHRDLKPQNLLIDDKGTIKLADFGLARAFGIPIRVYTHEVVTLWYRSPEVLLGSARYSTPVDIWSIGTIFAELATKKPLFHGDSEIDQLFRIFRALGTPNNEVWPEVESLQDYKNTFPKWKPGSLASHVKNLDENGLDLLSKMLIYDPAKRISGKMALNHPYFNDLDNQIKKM
Chain of Interferon-induced, double-stranded RNA-activated protein kinase (P19525 whole entry): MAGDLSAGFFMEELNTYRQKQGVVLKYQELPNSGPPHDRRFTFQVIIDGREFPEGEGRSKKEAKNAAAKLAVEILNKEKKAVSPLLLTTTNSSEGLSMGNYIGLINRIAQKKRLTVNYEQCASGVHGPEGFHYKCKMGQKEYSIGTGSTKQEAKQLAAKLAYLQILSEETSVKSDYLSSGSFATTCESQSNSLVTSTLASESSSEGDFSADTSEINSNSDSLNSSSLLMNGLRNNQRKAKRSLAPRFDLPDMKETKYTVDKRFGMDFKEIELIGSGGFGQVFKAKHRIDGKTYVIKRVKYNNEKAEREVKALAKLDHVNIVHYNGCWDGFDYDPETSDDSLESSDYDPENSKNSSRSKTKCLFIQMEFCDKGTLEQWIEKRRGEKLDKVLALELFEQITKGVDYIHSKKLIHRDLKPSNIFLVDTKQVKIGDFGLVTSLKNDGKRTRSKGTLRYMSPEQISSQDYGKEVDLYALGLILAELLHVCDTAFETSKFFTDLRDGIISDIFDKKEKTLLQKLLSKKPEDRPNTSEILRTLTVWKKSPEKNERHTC

## CCOc1cc(N2CCC(O)CC2)ccc1Nc1ncc2c(n1)N(C)c1ccccc1C(=O)N2C
[1]
  IC50: > 50 µM
[2]
  IC50: > 50 µM
[3]
  IC50: > 50 µM
[4]
  IC50: > 50 µM
[5]
  IC50: > 50 µM
[6]
  IC50: > 50 µM
[7]
  MRT: 2.2 h
[8]
  inhibition: 15.1%
[9]
  inhibition at 10 µM: 18.1%
[10]
  inhibition: -2.6%
[11]
  inhibition: 12.5%
[12]
  inhibition: 3%
[13]
  inhibition at 2 µM: -2.1%
[14]
  Activity: 664 U/L
